High-throughput results deposited in PubChem by several laboratories.
A selection: hits, their analogues and other compounds. The true share with any hit is near 2.1%.
sdo1 growth = growth rescue of sdo1-depleted yeast, primary screen, S. cerevisiae, bone marrow failure model | AID 817, 2007 | z-score at 10 µM | S. cerevisiae sdo1-depleted JHY4D growth rescue, OD600 30 h; active compounds read high; pdr5 snq2 efflux-pump mutant strain | 0.21% of 140,000 active;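 active = z-score above 3 at both the 24 hr and the 30 hr optical density reads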;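 note: z-score against mean and SD of all compound wells on the same plate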
Yeast growth inh = growth inhibitors of yeast BB579 in restrictive medium, primary screen, yeast lifespan-shortening project, S. cerevisiae; OD615, 48 h; inhibition, % at 10 µM; 0.51% of 140,000 active; AID 804, 2007;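 active = inhibition above a set limit, 3 SD over the mean compound inhibition, cut at about 44% in these data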
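controls = amphotericin B 10 µg/mL, positive | assay system = DeaD yeast strain BB579 | schedule = 48 h compound exposure at 30 °C after 4 h preincubation | detection = OD615 turbidity measurement | medium = restrictive CSMM-D medium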
Yeast lifespan up = compounds extending yeast replicative lifespan, primary screen, S. cerevisiae, OD615; S. cerevisiae growth with nicotinamide; deaD strain in restrictive glucose medium; inhibition of the nicotinamide effect, % at 10 µM; 0.68% of 130,000 active; AID 775, 2007;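 active = inhibition above a set limit, placed 3 SD over the median of all compounds, cut at about 26% in these data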;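 note: 0% = nicotinamide-treated wells and 100% = cells grown without nicotinamide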
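System: DeaD-strain S. cerevisiae / Buffer or medium: CSMM-D, restrictive glucose (dextrose) synthetic minimal medium / Probe or stimulus: nicotinamide, 1.5 mM, co-present with compound / Compound: one concentration, 10 µM, DMSO 0.25% / Incubation: 48 h compound exposure at 30 °C, humidified / Technique: optical density (absorbance) at 615 nm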
MRP reversal = reversal of MRP1-mediated doxorubicin resistance, primary screen, H69AR cells, doxorubicin co-treatment | H69AR cells + 2 uM doxorubicin, CellTiter-Glo, 72 h | differential viability (reversal), % at 10 µM | 0.04% of 85,000 active | AID 602, 2007;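 active = viability drop by adding the cancer drug above about 55%, with treated viability meeting a 40% cutoff, limit read from the data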;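 note: viability without doxorubicin minus viability with 2 µM doxorubicin for each compound; larger differential means the compound sensitizes cells more to doxorubicin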
MRP1 act = H69AR viability gain despite doxorubicin, primary screen, MRP-1 activator project, H69AR cells, CellTiter-Glo | viability increase, % at 10 µM | AID 799, 2007 | 0.61% of 140,000 active | viability rescue;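 active = viability gain under doxorubicin at or above a set limit, the compound median plus 3 SD, cut at about 4.7% in these data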;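 note: MRP-1 overexpressing cells given doxorubicin 25 µM after compound pretreatment; 18-22 h compound pretreatment then 72 h with doxorubicin before readout; 0% = doxorubicin-only wells and 100% = vehicle-treated cells without doxorubicin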
Phagocyt inh = inhibitors of macrophage phagocytosis, primary screen, imaging, J774A.1 cells, IgG beads; 0.07% of 110,000 active; inhibition, % at 5 µM; J774A.1 macrophage IgG-bead phagocytosis;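 active = inhibition above the mean of the plate negative controls plus 5 SD, cut at about 13% in these data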;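 note: phagocytic index as fraction of beads internalized from green versus red external bead signal; plate controls were DMSO negative control for no effect and cytochalasin-D positive control for full effect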
Numbers without * were called inactive; . = not tested or not shown; [ ] = remark or other dose.

SMILES	sdo1 growth	Yeast growth inh	Yeast lifespan up	MRP reversal	MRP1 act	Phagocyt inh
O=C(COc1ccccc1N1C(=O)c2ccccc2C1=O)c1ccc(Cl)cc1	-0.87	-24.6	-3.3	.	-1.0	6.1*[artifact]
CN(CC(=O)N1CCCC1)S(=O)(=O)c1cc(Cl)ccc1Cl	2.74	-31.7	-5.1	7.6	1.2	25.2*[artifact]
CCOC(=O)c1c(NC(=S)Nc2ccc(F)cc2)sc2c1CCC2	-1.11	-45.4	-2.1	.	-1.2	-0.1
COc1ccc(C(=O)NC(=S)Nc2ccc3c(c2)Cc2ccccc2-3)cc1	-0.78	-1.4	-20.4	-1.6	-1.0	-1.0
N#C/C(C(N)=O)=c1/ccc2c(c1)N1C3=C(CCCC3)CC3CCCCC31N=2 (configuration not stated)	-1.71	-18.9	37.0*	0.0	-2.4	5.0
O=C(Nc1ncc(Cc2ccc(C(F)(F)F)cc2)s1)c1ccc(-c2cccc([N+](=O)[O-])c2)o1	-0.44	-25.6	-4.6	.	5.0*	-9.2
Cn1c(-c2ccc(Br)cc2)cnc1NCc1cccnc1	0.09	-29.3	42.3*	6.2	-0.5	-1.5
O=c1cc(-c2ccccc2Cl)oc2c([N+](=O)[O-])c(O)cc(O)c12	1.94	-18.9	11.4	.	6.5*	.
Cc1ccc(NC(=O)CC2SC(=O)NC2=O)cc1 (configuration not stated)	-0.02	36.1	3.2	.	1.9	-3.2
Cc1cccc(-c2cc3nc(C)cc(N4CC(C)CC(C)C4)n3n2)c1 (configuration not stated)	-1.38	-29.7	.	7.5	5.1*	.
Cc1oc2cc(OCC(=O)O)ccc2c(=O)c1Oc1ccccc1	0.34	0.4	1.8	-1.0	-1.4	-1.2
CCOC(=O)N1CCN(C(=O)C(C)(C)Oc2ccc(Cl)cc2)CC1	-0.1	-61.1	9.7	6.3	-0.4	-0.6
CCCC(=O)Nc1cc(C)c(NC(=O)C23CC4CC(CC(C4)C2)C3)cn1	-1.17	-24.8	11.9	12.7	-2.7	-0.1
O=C1NN(c2ccc(F)cc2)C(=O)/C1=C\C=C\c1ccco1	0.7	-14.3	31.6*	.	-3.3	-2.9
COC(=O)c1cn(-c2ccccc2)c(C)c1C(=O)OC	-0.02	-4.1	.	6.0	-3.1	.
O=C(COc1ccc(Cl)cc1)NCc1nnc2c3ccccc3c(-c3ccccc3)nn12	-1.32	-6.2	-2.0	.	5.0*	-7.1
Cc1cccc(N2C(=O)CC(SC(=Nc3ccccc3)Nc3ccccc3)C2=O)c1 (configuration not stated)	-2.03	-1.6	-14.6	.	-0.3	-0.2
Cc1ccc(O)c(-c2cc(-c3ccccc3F)[nH]n2)c1	-2.26	-47.4	-9.3	-5.8	-5.1	.
Cc1cccc(C(=O)OCc2cnc(Cl)s2)c1	1.52	-23.4	2.6	.	0.1	0.2
CCCOP(=O)(c1ccc(N(C)C)cc1)C(O)c1ccccc1OC (configuration not stated)	0.74	-43.6	-6.8	15.4	-1.5	0.0
CC(C)(C)NS(=O)(=O)c1ccc(CCC(=O)N2CCOCC2)cc1	0.23	-8.8	-5.5	-7.8	-4.2	22.3*[artifact]
Cc1cc(C(F)F)nn1CC(=O)Nc1cc([N+](=O)[O-])ccc1F	1.56	-31.9	6.0	.	-1.9	-4.1
O=C1NN(c2ccccc2)C(=O)/C1=C/c1coc2ccccc2c1=O	0.13	-14.1	26.2*	.	-1.1	-2.5
COc1ccc(Cl)cc1NC(=O)CSc1nnc(COc2ccccc2)n1C	-2	-18.5	-8.3	-19.6	2.0	4.7
O=C(/C=C\c1cccs1)c1c(O)ccc2ccc(=O)oc12	-1.39	-31.4	27.4*	.	-4.1	4.2
SMILES	sdo1 growth	Yeast growth inh	Yeast lifespan up	MRP reversal	MRP1 act	Phagocyt inh
O=C(C1CCCN(S(=O)(=O)Cc2ccccc2)C1)N1CCC(Cc2ccccc2)CC1 (configuration not stated)	-1.18	-30.4	-4.6	-47.0	-4.2	-0.1
CNc1sc(C(=O)c2ccc(F)cc2)c(N)c1-c1nc2ccccc2s1	-0.5	-39.6	-1.9	1.9	3.3	-0.1
O=C(COc1ccc(N2C(=O)c3ccccc3C2=O)cc1)c1ccccc1	0	5.4	2.6	.	-1.3	-9.2
COc1ccc(C(=O)N(CCCO)Cc2cc3c(C)ccc(C)c3[nH]c2=O)cc1OC	-0.21	-35.8	-2.0	-5.8	-1.6	-0.9
COC(=O)C1=C(C)NC(C)=C(C(=O)OC)C1c1ccc2ccccc2n1	1.13	-62.9	3.0	-4.1	-1.1	-0.4
O=C1c2cccc3c(Cl)ccc(c23)C(=O)N1O	-1.02	82.2*	-9.8	-15.3	-1.9	.
CCOC(=O)Cn1c2c(c(=N)c3c1CCC3)CCC2	-0.33	-35.8	-10.2	-2.1	-0.3	2.0
O=C(CCc1ccc(S(=O)(=O)NC2CCCCC2)cc1)N(Cc1ccccc1)Cc1ccccc1	-0.21	-18.6	1.5	.	-4.4	.
N#C/C(=N/Nc1ccccc1F)C(=N)N1CCOCC1	-0.28	-25.9	-7.5	.	8.1*	.
Cc1cc(NC(=O)c2cc(C(C)C)on2)nn1Cc1ccc(Cl)cc1	-1.09	-37.0	-6.3	-8.4	6.7*	-0.2
O=C1CCCC/C1=N\Nc1ccc(OCc2ccccc2)cc1	0.71	92.0*	3.7	.	-1.6	-0.5
Oc1ccc(/C=N/NC(=S)Nc2cccnc2)c(O)c1	0.6	8.4	-4.3	.	0.1	-7.2
Cc1sc2ncn(C(C)C(=O)OC3CCCCC3)c(=O)c2c1C (configuration not stated)	0	-40.2	27.3*	.	-0.6	1.7
Cc1cc2nc(C)n3c4ccccc4nc3n2n1	-0.53	85.5*	-15.4	-14.7	-2.6	.
COC(=O)c1ccc2c(c1O)C(=O)c1ccccc1C2=O	-2.02	66.6*	-11.2	.	-2.5	2.6
CCCCCOC(=O)CSc1nc2c(c(=O)[nH]c(=O)n2C)n1CCc1ccccc1	-1.38	-26.9	91.7*	44.7	-0.2	-5.6
O=C(NCc1ccc(Cl)cc1)C(=O)NCC1OCCN1C(=O)c1cccs1 (configuration not stated)	-0.19	-11.6	-3.8	.	6.4*	-13.1
O=c1c2ccc(Cl)cc2nc(-c2cccc(C(F)(F)F)c2)n1O	-0.85	0.6	52.3	.	-4.9	-3.6
CC(/C=N/NC(=O)c1nn(C)c(C)c1Br)=C\c1ccccc1	-0.27	-33.8	-3.3	.	7.7*	0.7
O=C(NCCc1cccs1)C1CC(c2cccc([N+](=O)[O-])c2)=NO1 (configuration not stated)	0.93	-6.5	-24.7	.	-3.4	3.7
Cc1occc(=O)c1OC(=O)Nc1ccc(Cl)c(Cl)c1	-1.69	-44.5	-2.8	.	-4.7	-1.9
COc1ccc(Br)cc1C1Nc2ccccc2C(=O)N1NC(=O)c1ccncc1 (configuration not stated)	1.34	16.1	-5.3	.	-4.5	.
CCCCCCCCCCCCCCCC[n+]1cccc2ccccc21	-0.99	99.7*	-12.6	.	-5.5	19.4
O=C(c1ccccc1)N1CC(COc2ccccc2)OC(c2ccco2)O1 (configuration not stated)	-1.37	-15.7	26.7*	8.6	-2.1	.
